How the values were obtained:
[1] = Half-life value of the compound.; type: ADME
How it was run: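 Chemical stability: compound dissolved at 1 mg/mL in 0.5 M MOPS, pH 8.0, held at 25 °C in capped vial; aliquots quenched in 2% aqueous TFA and analysed by reverse-phase HPLC over one to two half-lives. Peak areas fit to first-order decay F(t)=A/2^(t/t1/2) to give t1/2.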

[2] = target: T1, Neutrophil elastase (Homo sapiens, UniProt P08246); assay: Inhibitory activity against HLE at 10 min (48 mM conc)
T1 sequence (P08246 whole entry): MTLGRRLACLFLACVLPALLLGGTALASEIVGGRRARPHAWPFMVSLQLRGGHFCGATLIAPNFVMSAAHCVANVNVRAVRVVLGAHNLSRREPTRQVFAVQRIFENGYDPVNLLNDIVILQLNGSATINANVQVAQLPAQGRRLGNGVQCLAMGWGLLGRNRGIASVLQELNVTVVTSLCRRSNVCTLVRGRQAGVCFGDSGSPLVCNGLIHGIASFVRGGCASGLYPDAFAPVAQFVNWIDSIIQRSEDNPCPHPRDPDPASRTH

[3] = Inhibition of elastin solubilization; type: functional
[4] = system: Cricetinae gen. sp.; assay: Inhibition of lung hemorrhage at 200 ug/animal; type: functional, Cricetulus griseus
How it was run: (§1)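 Hamster duration protocol: 200 μg/animal given intratracheally 60, 120, 180 or 240 min before IT HLE instillation; hemorrhage scored after 3 h as hemoglobin (414 nm) in saline lung lavage, relative to vehicle-treated animals; three animals per point. T50 taken as time at which 50% inhibition is still obtained.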

[5] = system: Cricetinae gen. sp.; assay: Inhibitory activity against Human Leukocyte Elastase by Lung Hemorrhage assay (Effective dose at 15 microg); type: functional, Cricetulus griseus
[6] = system: Cricetinae gen. sp.; assay: Compound was evaluated in vivo for inhibition of HLE-induced hemorrhage in hamster lung at 200 microg 1 hr after administration prior to HLE; type: functional, Cricetulus griseus; how it was run: as §1
[7] = system: Cricetinae gen. sp.; assay: Compound was evaluated in vivo for inhibition of HLE-induced hemorrhage in hamster lung at 200 microg 2 hr after administration prior to HLE; type: functional, Cricetulus griseus; how it was run: as §1
[8] = system: Cricetinae gen. sp.; assay: Compound was evaluated in vivo for inhibition of HLE-induced hemorrhage in hamster lung at 200 microg 3h after administration prior to HLE; type: functional, Cricetulus griseus; how it was run: as §1
[9] = system: Cricetinae gen. sp.; assay: Compound was evaluated in vivo for inhibition of HLE-induced hemorrhage in hamster lung at 200 microg 4 hr after administration prior to HLE; type: functional, Cricetulus griseus; how it was run: as §1
[10] = system: Cricetinae gen. sp.; assay: Compound was evaluated in vivo for inhibition of HLE-induced hemorrhage in hamster lung at 10 microg 30 min after administration prior to HLE; type: functional, Cricetulus griseus
How it was run: (§2)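 Hamster, intratracheal dosing of compound (per animal) 30 min before IT instillation of 50 μg HLE (50 units in Experimental); hemorrhage read 3 h later: lungs lavaged with saline, hemoglobin in lavage measured at 414 nm. Percent inhibition from drug-treated vs vehicle-treated hemorrhage; three animals per dose and time. Titration at 100, 30, 10, 3 μg/animal gives ED50.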

[11] = system: Cricetinae gen. sp.; assay: Compound was evaluated in vivo for inhibition of HLE-induced hemorrhage in hamster lung at 30 microg 30 min after administration prior to HLE; type: functional, Cricetulus griseus; how it was run: as §2
[12] = system: Cricetinae gen. sp.; assay: Compound was evaluated in vivo for inhibition of HLE-induced hemorrhage in hamster lung at 100 microg 30 min after administration prior to HLE; type: functional, Cricetulus griseus; how it was run: as §2
[13] = system: Cricetinae gen. sp.; assay: Inhibitory activity against Human Leukocyte Elastase by Lung Hemorrhage assay; type: functional, Cricetulus griseus
[14] = species: Homo sapiens; assay: Inhibitory activity against Clotting cascade at 10 min (240 nM conc); type: functional
How it was run: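 Whole clotting cascade tested with compound at 240 nM; percent inhibition at 10 min.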

[15] = species: Homo sapiens; assay: Inhibitory activity against Complement cascade at 10 min (120 mM conc); type: functional
[16] = target: Pepsin A (Homo sapiens) (UniProt P0DJD9); assay: Inhibitory activity against Pepsin at 48 mM for 10 min
Sequence of Pepsin A (Homo sapiens) (P0DJD9 63-388 limits assumed): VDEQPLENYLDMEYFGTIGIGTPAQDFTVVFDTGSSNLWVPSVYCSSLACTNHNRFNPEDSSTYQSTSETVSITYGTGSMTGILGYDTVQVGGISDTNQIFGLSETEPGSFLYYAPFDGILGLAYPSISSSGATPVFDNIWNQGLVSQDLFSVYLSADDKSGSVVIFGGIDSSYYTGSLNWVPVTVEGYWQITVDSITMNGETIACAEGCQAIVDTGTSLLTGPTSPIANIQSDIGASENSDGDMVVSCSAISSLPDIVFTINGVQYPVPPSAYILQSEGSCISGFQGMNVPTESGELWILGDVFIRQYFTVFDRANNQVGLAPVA
How it was run: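 Pepsin activity was tracked at 310 nm as hydrolysis of 1 mM Phe-Gly-His-p-NO2-Phe-Phe-Ala-OMe in 0.04 M formate buffer at pH 4.0. Percent inhibition was read at 10 min.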

[17] = target: Plasminogen (Homo sapiens) (UniProt P00747); assay: Inhibitory activity against Plasmin at 10 min (48 mM conc) using 0.2 mM Tosyl-Gly-Pro-Arg-p-nitroanilide as substrate
Sequence of Plasminogen (Homo sapiens) (P00747 97-580 limits assumed): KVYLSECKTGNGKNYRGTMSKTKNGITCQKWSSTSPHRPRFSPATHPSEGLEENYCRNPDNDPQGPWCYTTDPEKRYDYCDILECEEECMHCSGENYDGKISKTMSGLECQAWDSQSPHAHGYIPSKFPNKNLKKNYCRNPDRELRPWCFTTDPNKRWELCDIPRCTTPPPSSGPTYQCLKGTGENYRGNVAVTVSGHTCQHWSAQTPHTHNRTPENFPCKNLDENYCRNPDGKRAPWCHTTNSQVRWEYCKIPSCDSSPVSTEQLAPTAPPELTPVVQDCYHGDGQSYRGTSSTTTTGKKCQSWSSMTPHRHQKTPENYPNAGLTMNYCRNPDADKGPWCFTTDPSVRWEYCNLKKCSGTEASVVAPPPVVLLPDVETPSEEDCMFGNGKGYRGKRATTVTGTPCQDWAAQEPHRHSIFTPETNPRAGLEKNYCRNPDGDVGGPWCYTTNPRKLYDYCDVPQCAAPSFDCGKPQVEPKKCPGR
Sequence of Plasminogen (Homo sapiens) (P00747 581-810 limits assumed): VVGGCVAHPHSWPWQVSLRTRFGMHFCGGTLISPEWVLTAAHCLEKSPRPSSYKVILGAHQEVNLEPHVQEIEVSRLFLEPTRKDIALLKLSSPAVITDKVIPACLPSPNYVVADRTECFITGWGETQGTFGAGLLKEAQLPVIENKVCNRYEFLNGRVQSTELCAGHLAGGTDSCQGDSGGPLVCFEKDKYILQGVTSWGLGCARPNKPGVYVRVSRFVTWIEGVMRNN
How it was run: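 Human plasmin run under the same conditions as the HLE assay, with 0.2 mM Tosyl-Gly-Pro-Arg-p-nitroanilide as substrate. Inhibitor at 48 mM (so in the source). Percent inhibition read at 10 min.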

[18] = target: T2, Papain (Carica papaya) (UniProt P00784); assay: Inhibitory activity against Papain at 10 min (48 mM conc)
T2 sequence (whole entry): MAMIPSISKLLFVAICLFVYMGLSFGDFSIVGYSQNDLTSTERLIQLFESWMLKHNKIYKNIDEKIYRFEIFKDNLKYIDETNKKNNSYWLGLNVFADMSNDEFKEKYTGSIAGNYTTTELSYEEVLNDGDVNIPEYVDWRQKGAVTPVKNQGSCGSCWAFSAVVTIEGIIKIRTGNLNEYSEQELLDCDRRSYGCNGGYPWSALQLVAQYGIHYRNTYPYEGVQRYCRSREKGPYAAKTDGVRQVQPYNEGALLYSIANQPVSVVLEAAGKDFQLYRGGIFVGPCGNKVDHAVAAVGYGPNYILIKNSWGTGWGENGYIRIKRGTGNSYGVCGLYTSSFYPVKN
How it was run: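 Papain activity was read at 410 nm as p-nitroanilide release from benzoyl-Arg-p-nitroanilide, in pH 7.5 TES with 0.001 M EDTA, 0.005 M Cys and 10% DMSO. Percent inhibition was taken at 10 min.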

[19] = target: T3, Thermolysin (Bacillus thermoproteolyticus) (UniProt P00800); assay: Inhibitory activity against Thermolysin at 10 min (48 mM conc)
T3 sequence (whole entry): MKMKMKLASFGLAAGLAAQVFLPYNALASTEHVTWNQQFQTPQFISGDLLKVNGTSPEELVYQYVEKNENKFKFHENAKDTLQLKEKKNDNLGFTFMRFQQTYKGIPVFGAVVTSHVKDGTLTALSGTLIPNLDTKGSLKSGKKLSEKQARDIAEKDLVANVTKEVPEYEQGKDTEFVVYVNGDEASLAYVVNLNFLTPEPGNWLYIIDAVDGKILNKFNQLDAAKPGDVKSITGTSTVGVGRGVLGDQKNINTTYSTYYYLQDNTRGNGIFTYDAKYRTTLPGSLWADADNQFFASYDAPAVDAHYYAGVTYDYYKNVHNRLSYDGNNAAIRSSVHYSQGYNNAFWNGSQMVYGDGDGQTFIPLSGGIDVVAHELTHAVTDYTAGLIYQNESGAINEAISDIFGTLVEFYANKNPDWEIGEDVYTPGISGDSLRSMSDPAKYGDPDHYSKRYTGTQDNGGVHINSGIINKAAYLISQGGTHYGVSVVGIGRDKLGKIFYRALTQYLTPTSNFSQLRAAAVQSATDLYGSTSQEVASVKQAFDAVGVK
How it was run: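 Thermolysin cleaved 0.2 mM Suc-Ala-Ala-Phe-AMC in pH 7.5 TES with excess leucine aminopeptidase. Released 7-amino-4-methylcoumarin was read by fluorescence (ex 383, em 455). Percent inhibition was taken at 10 min.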

[20] = Partion ratio of the compound; type: ADME
[21] = species: Rattus norvegicus; assay: Inhibition of lung hemorrhage caused by elastase in an acute reverse passive Arthus reaction in rat at 250 ug/animal (ED50=55 ug); type: functional
[22] = target: Prothrombin (Homo sapiens) (UniProt P00734); assay: Inhibitory activity against Thrombin at 10 min (48 mM conc)
How it was run: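 Human thrombin was assayed colorimetrically with 0.2 mM Tosyl-Gly-Pro-Arg-p-nitroanilide as substrate. Percent inhibition was read at 10 min.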

[23] = target: T4, Neutrophil elastase (Homo sapiens) (UniProt P08246)
T4 sequence (whole entry): T1 sequence (P08246 whole entry)

[24] = target: T5, Cathepsin G (Homo sapiens) (UniProt P08311); assay: Inhibitory activity against Cathepsin G at 10 min (48 mM conc)using t-Boc-Tyr-ONp as substrate
T5 sequence (whole entry): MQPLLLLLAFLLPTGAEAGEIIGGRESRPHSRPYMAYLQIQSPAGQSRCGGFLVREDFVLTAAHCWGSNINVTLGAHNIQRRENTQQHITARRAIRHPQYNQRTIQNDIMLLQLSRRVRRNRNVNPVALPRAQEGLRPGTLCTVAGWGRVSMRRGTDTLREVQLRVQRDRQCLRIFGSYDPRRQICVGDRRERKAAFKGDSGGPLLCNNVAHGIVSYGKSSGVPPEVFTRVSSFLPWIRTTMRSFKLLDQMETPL

CO[C@H]1C(=O)N2C(C(=O)N3CCC[C@H]3C(=O)O)=C(COC(C)=O)CS(=O)(=O)[C@H]12 showed a half-life [1] of 21 h, a Ki [2] of 1700 nM and an IC50 [3] of 500 nM. The T50 [4] was 185 min, the ED50 [5] was 30 µg and the Inhibition [6] was 99%. It also gave an Inhibition [7] of 97%, an Inhibition [8] of 78% and an Inhibition [9] of 32%. For the same molecule, the Inhibition [10] was 77%, the Inhibition [11] was 86% and the Inhibition [12] was 93%. For the same molecule, the Inhibition [13] was 70%, the Inhibition [14] was -8% and the Inhibition [15] was 6%. The inhibition [16] was 0%, the inhibition [17] was 14% and the inhibition [18] was 0%. It also gave an inhibition [19] of 0%, a Partition ratio [20] of 2 and an Inhibition [21] of 87%. For the same molecule, the inhibition [22] was 0%, the k obs / 1 [23] was 3800 M⁻¹ s⁻¹ and the inhibition [24] was 18%.

From ChEMBL document CHEMBL1125311, “Inhibition of human leukocyte elastase. 4. Selection of a substituted cephalosporin (L-658,758) as a topical aerosol” (J Med Chem, 1992)
